Values joined by “and” are separate entries in the source; they are usually repeats but may differ in a detail not shown here. Equal values may be shown once. Read-outs that look alike come from different tables or passages of the source. Marks after values point to notes of the source that are not given here.
Legend:
[1] = type: in vivo, healthy subjects (human); conditions: for AUC(0-t): AUClast; for Geometric Mean Ratio (90%CI) of AUCinf / Geometric Mean Ratio (90%CI) of AUClast / Geometric Mean Ratio (90%CI) of Cmax: istradefylline + rifampin vs istradefylline alone
Outline: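 Crossover in 20 healthy humans. Single oral 40 mg tablet of the test compound given after ≥8 h fast, alone (period 1) or on day 8 of rifampin 600 mg once daily (days 1–20, dosed 2 h after test compound). Venous plasma sampled predose to 312 h. Noncompartmental AUClast and AUCinf, reported as geometric means and geometric mean ratios with 90% CI.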

[2] = Safety and tolerability; type: in vivo, healthy subjects (human); conditions: for Subjects who experienced AEs: 20 subjects
[3] = ref data on file; Kyowa Kirin Pharmaceutical Development, Inc.; cited from earlier work
[4] = ref data on file; Kyowa Kirin Pharmaceutical Development, Inc.; cited from earlier work; remark: listed apart in the source
[5] = cited from earlier work
[6] = tested on: cytochrome P450 (CYP) isoenzymes; conditions: ref data on file; Kyowa Kirin Pharmaceutical Development, Inc.; cited from earlier work
[7] = in those who received various CYP3A4 inhibitors; 1449 healthy subjects and PD patients; cited from earlier work
[8] = coadministration of ketoconazole, healthy subjects; cited from earlier work
[9] = tested on: P‐glycoprotein (P‐gp); conditions: ref data on file; Kyowa Kirin Pharmaceutical Development, Inc.; cited from earlier work
[10] = doses of 20 and 40 mg/day; cited from earlier work
[11] = tested on: A2A receptor; conditions: A2A vs A1, A2B, A3; cited from earlier work
[12] = istradefylline 40 mg + steady-state rifampin 600 mg/day, arithmetic mean (SD)
[13] = istradefylline 40 mg alone, arithmetic mean (SD)
[14] = during administration of the substance alone
[15] = healthy subjects, independent of dose
[16] = ln-transformed, istradefylline 40 mg + rifampin 600 mg/day, geometric mean (CV%)
[17] = ln-transformed, istradefylline 40 mg alone, geometric mean (CV%)
[18] = metabolite-to-parent ratio, istradefylline 40 mg alone, arithmetic mean (SD)

CCn1c(=O)c2c(nc(/C=C/c3ccc(OC)c(OC)c3)n2C)n(CC)c1=O [Istradefylline]
Decrease in istradefylline exposure based on AUC values ([1]; during coadministration of steady-state oral rifampin 600 mg/day): ~80% | Cmax ([1]; human, plasma, oral, 40 mg): 171 ng/mL | Tmax ([1]; human, plasma, oral, 40 mg): 2 h | Vd/F ([1]; human, plasma, oral, 40 mg): 515 L | half-life ([1]; human, plasma, oral, 40 mg): 94.8 h | AUC(0-t) ([1]; human, plasma, oral, 40 mg, geometric mean, ln-transformed, istradefylline 40 mg alone, geometric mean (CV%)): 9460 ng·h/mL | AUC(0-t) ([1]; human, plasma, oral, 40 mg, istradefylline 40 mg alone, arithmetic mean (SD)): 9850 ng·h/mL | Cmax ([1]; human, plasma, po, 40 mg): 181 ng/mL | CL/F [1, 12]: 20.6 (6.7) L/h | CL/F [1, 13]: 4.0 (1.5) L/h | CL/F ([1]; istradefylline 40 mg alone, arithmetic mean (SD), listed as istradefylline): 4.0 L/h and 4.00 L/h | Geometric Mean Ratio (90%CI) of AUCinf [1]: 0.19 (0.18–0.20) | Geometric Mean Ratio (90%CI) of AUClast [1]: 0.21 (0.19–0.22) | Geometric Mean Ratio (90%CI) of Cmax [1]: 0.55 (0.49–0.62) | Geometric Mean Ratio (90%CI) of AUCinf ([1]; listed as istradefylline): 0.19 | Geometric Mean Ratio (90%CI) of AUClast ([1]; listed as istradefylline): 0.21 | Geometric Mean Ratio (90%CI) of Cmax ([1]; listed as istradefylline): 0.55 | Subjects who experienced AEs ([2]; during administration of istradefylline + rifampin): 25% | Subjects who experienced AEs [2, 14]: 20% | Tolerability ([2]; given alone or in combination with rifampin): well tolerated | Treatment-related AEs (considered related to istradefylline) ([2]; while receiving istradefylline alone, mild, transient disturbance in attention, asthenia, intermittent dizziness): single subject | Aqueous solubility [3]: poor aqueous solubility | Bound to plasma protein [4]: ~98% | Dose proportionality of exposure (Cmax and AUC) ([5]; healthy subjects and PD patients): directly proportional to istradefylline dose (up to 80 mg) | Apparent clearance (CL/F) [5, 15]: 4.1 to 6.0 L/h | Apparent volume of distribution (Vz/F) [5, 15]: 448 to 557 L | Terminal elimination half-life (t1/2) [5, 15]: 67 to 95 h | CYP isoenzymes partly involved in metabolism [6]: CYP1A2, 2B6, 2C8, 2C9, 2C18, and 2D6*1 | Main CYP isoenzymes involved in metabolism [6]: CYP1A1, 3A4, and 3A5 | Increase in AUC during the dosing interval at steady state (AUCss) [7]: 38% | Increase in AUCinf [8]: 2.5 fold | P-gp substrate [9]: not a P‐gp substrate | OFF time in PD patients [10]: statistically significant improvement in OFF time | In vitro affinity, selectivity among adenosine receptor subtypes [11]: higher in vitro affinity toward the A2A receptor than for A1, A2B, and A3 receptors

CO[C@H]1/C=C/O[C@@]2(C)Oc3c(C)c(O)c4c(O)c(c(/C=N/N5CCN(C)CC5)c(O)c4c3C2=O)NC(=O)/C(C)=C\C=C\[C@H](C)[C@H](O)[C@@H](C)[C@@H](O)[C@@H](C)[C@H](OC(C)=O)[C@@H]1C [rifampin, reference compound]
Subjects who experienced AEs [2, 14]: 85% | Subjects with chromaturia ([2]; subjects receiving rifampin): 70%

CCn1c(=O)c2c(nc(/C=C/c3ccc(O)c(OC)c3)n2C)n(CC)c1=O [M1 metabolite, 4′‐O‐monodesmethylated derivative of istradefylline]
Exposure of metabolite in plasma as share of total drug exposure ([1]; generally): < 9% | AUCinf [1, 12]: 159 (47.6) ^b ng·h/mL | AUClast [1, 12]: 118 (44.3) ng·h/mL | t1/2 [1, 12]: 17.6 (4.95) ^b h | Tmax ([1]; istradefylline 40 mg + steady-state rifampin 600 mg/day, median (min, max)): 3.0 (1.0, 6.0) h | AUClast [1, 13]: 123 (77.6) ng·h/mL | Tmax ([1]; istradefylline 40 mg alone, median (min, max)): 3.5 (2.0, 12.0) h | Geometric Mean Ratio (90%CI) of AUClast [1]: 1.04 (0.90–1.21) | Geometric Mean Ratio (90%CI) of Cmax [1]: 1.79 (1.59–2.01) | Geometric Mean Ratio (90%CI) of AUClast ([1]; listed as istradefylline M1): 1.04 | Geometric Mean Ratio (90%CI) of Cmax ([1]; listed as istradefylline M1): 1.79 | All M/P ratios ([1]; istradefylline alone or with rifampin (M8: except M/P ratio for Cmax after coadministration)): < 9% | Change in AUClast during rifampin coadministration (GMR comparison) ([1]; ln-transformed data): +4% | Change in Cmax during rifampin coadministration (GMR comparison) ([1]; ln-transformed data): +79% | AUClast, geometric mean [1, 16]: 110 (41.8) ng·h/mL | Cmax, geometric mean [1, 16]: 7.0 (29.0) ng/mL | AUClast, geometric mean [1, 17]: 105 (61.4) ng·h/mL | Cmax, geometric mean [1, 17]: 3.90 (46.3) ng/mL | M/P ratio (AUClast) [1, 18]: 0.0134 (0.0078) | M/P ratio (Cmax) [1, 18]: 0.0241 (0.0045) | Cmax ([1]; plasma, single oral istradefylline 40 mg alone, arithmetic mean (SD)): 4.34 (2.49) ng/mL

— article PMC5811788 (Journal of Clinical Pharmacology, 2017)
